≈ marks a conversion by molar mass, not a printed value. Calls of active or inactive are those of the source. No cut-off for these calls is given here.
How the values were obtained:
[1] = test system: Mus musculus; assay: Ex-vivo cardioprotective activity in BL6 mouse LAD ligation ischemic heart failure model assessed as left ventricular rate of pressure change in isolated heart at 10 uM, sc administered as infusion at 24 hrs post LAD ligation for 28 days (reference value: 6156 +/- 356 mmHg/s); assay type: functional
Procedure, shortened: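 LAD-ligated BL6 mice were infused via mini-osmotic pump with 10 µM in PBS pH 7.4 at 6 µL per day for 28 days. Isolated working hearts then ejected buffered perfusate against a constant 56 mmHg hydrostatic afterload, and LV +dP/dt was recorded. Mean ± SEM against vehicle-infused controls; one-way ANOVA with Newman-Keuls.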

[2] = test system: Mus musculus; assay: Ex-vivo cardioprotective activity in BL6 mouse LAD ligation ischemic heart failure model assessed as change in infarct size at 10 uM, sc administered as infusion at 24 hrs post LAD ligation for 28 days relative to control; assay type: functional, organism-based
Procedure, shortened: (§1)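 Permanent LAD ligation in 12-week-old WT BL6 mice under intraperitoneal ketamine (100 mg/kg) and xylazine (10 mg/kg). Starting within 24 h, agents in PBS pH 7.4 at 10 µM were infused by mini-osmotic pump at 6 µL per d for 28 d. Controls were vehicle-infused WT mice and cardiac P2X4R-overexpressing transgenic mice. Infarct size was taken after heart-function measurement, from formalin-fixed, paraffin 4-µm Masson's trichrome sections, as infarct length over endocardial plus epicardial circumference. One-way ANOVA with Newman-Keuls test.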

[3] = test system: Mus musculus; assay: Cardioprotective activity in BL6 mouse LAD ligation ischemic heart failure model assessed as fractional shortening at 10 uM, sc administered as infusion at 24 hrs post LAD ligation for 28 days by echocardiography (reference value: 17.33 +/- 1.36%); assay type: functional
[4] = test system: Mus musculus; assay: Cardioprotective activity in BL6 mouse LAD ligation ischemic heart failure model assessed as change in infarct size at 10 uM, sc administered as infusion at 24 hrs post-LAD ligation for 1 month relative to control; assay type: functional, organism-based; procedure, shortened: as §1
[5] = test system: Mus musculus; assay: Cardioprotective activity in mouse overexpressing clasequestrin assessed as LV septal wall thickness at 10 uM, sc administered as infusion for 2 weeks (reference value: 0.45 +/- 0.007 mm); assay type: functional
[6] = test system: Mus musculus; assay: Cardioprotective activity in mouse overexpressing clasequestrin assessed as LV posterior wall thickness at 10 uM, sc administered as infusion for 2 weeks (reference value: 0.45 +/- 0.007 mm); assay type: functional
[7] = organism: Mus musculus; assay: Agonist activity at P2XR receptor in wild type BL6 mouse cardiac ventricular myocytes assessed as increase in contraction shortening
Procedure, shortened: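 Adult wild-type murine cardiac ventricular myocytes; contraction shortening recorded at basal control, during drug exposure and after washout. Data are mean ± standard error (13 or 8 myocytes per agent).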

[8] = Aqueous solubility of the compound after 1 hr; assay type: physicochemical; details: buffer
Procedure, shortened: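 Excess solid stirred in water, supernatant removed and lyophilized; solubility calculated from the mass of solid recovered.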

[9] = test system: Mus musculus; assay: Cardioprotective activity in mouse overexpressing clasequestrin assessed as increase in LV septal wall thickness during systole at 10 uM, sc administered as infusion for 2 weeks relative to control; assay type: functional, organism-based
Procedure, shortened: (§2)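 CSQ-overexpressing mice with heart failure, 2-week infusion (n=5). Outcome is LV septal and posterior wall thickness versus normal-saline-infused CSQ mice. Values are mean ± standard error.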

[10] = test system: Mus musculus; assay: Cardioprotective activity in mouse overexpressing clasequestrin assessed as increase in LV posterior wall thickness during diastole at 10 uM, sc administered as infusion for 2 weeks relative to control; assay type: functional, organism-based; procedure, shortened: as §2
[11] = Chemical stability of the compound in aqueous medium at pH 11 at 50 degC after 24 hrs by HPLC analysis; assay type: physicochemical; details: buffer, pH 11, 24 h
Procedure, shortened: (§3)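 Incubation for 24 h in aqueous medium at pH 1 or pH 11, 50°C, and checked for hydrolysis.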

[12] = test system: Plasma; assay: Metabolic stability of the compound in rat plasma at 1.09 mM by HPLC analysis; assay type: ADME, cell-free; details: 1090 µM
Procedure, shortened: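 Incubation with rat plasma at 37°C for 24 h, and checked for hydrolysis.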

[13] = Chemical stability of the compound in aqueous medium at pH 1 at 50 degC after 24 hrs by HPLC analysis; assay type: physicochemical; details: buffer, pH 1, 24 h; procedure, shortened: as §3
[14] = test system: Liver; assay: Metabolic stability of the compound in mouse liver microsomes by HPLC analysis; assay type: ADME, Microsome
Procedure, shortened: (§4)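 Incubation with mouse or rat liver microsomes at 37°C for 24 h, and checked for hydrolysis.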

[15] = test system: Mus musculus; assay: Cardioprotective activity in mouse overexpressing clasequestrin assessed as increase in LV posterior wall thickness during systole at 10 uM, sc administered as infusion for 2 weeks relative to control; assay type: functional, organism-based; procedure, shortened: as §2
[16] = test system: Liver microsomes; assay: Metabolic stability of the compound in rat liver microsomes by HPLC analysis; assay type: ADME, Microsome; procedure, shortened: as §4
[17] = test system: Mus musculus; assay: Cardioprotective activity in mouse overexpressing clasequestrin assessed as increase in fractional shortening at 10 uM, sc administered as infusion for 2 weeks relative to control; assay type: functional, organism-based
[18] = test system: Mus musculus; assay: Cardioprotective activity in mouse overexpressing clasequestrin assessed as prevention of LV wall thinning at 10 uM, sc administered as infusion for 2 weeks; assay type: functional, organism-based; procedure, shortened: as §2
[19] = test system: Mus musculus; assay: Cardioprotective activity in mouse overexpressing clasequestrin assessed as increase in fractional shortening at 3.3 uM, sc administered as infusion for 2 weeks relative to control; assay type: functional, organism-based

| SMILES | Activity [1] | Activity [2] | Activity [3] | Activity [4] | further results |
| --- | --- | --- | --- | --- | --- |
| CCOP(=O)(OCC)OC[C@@]12C[C@@H]1[C@@H](n1cnc3c(N)nc(Cl)nc31)[C@H](O)[C@@H]2O | 6711 mmHg/s | inactive | 24.71% | inactive | Activity ([4]; tested as the 2H-labelled form): inactive |
| Nc1nc(Cl)nc2c1ncn2[C@H]1[C@H](O)[C@H](O)[C@]2(CSP(=O)(O)O)C[C@H]12 | 6553 mmHg/s | inactive | – | inactive | Activity [5]: 0.492 mm; Activity [6]: 0.493 mm |
| CCOP(=S)(OCC)OC[C@@]12C[C@@H]1[C@@H](n1cnc3c(N)nc(Cl)nc31)[C@H](O)[C@@H]2O | – | – | – | inactive | – |
| Nc1nc(Cl)nc2c1ncn2[C@@H]1C2CC2(COP(=O)(O)O)[C@@H](O)[C@H]1O (single isomer, unassigned) | 6508 mmHg/s | inactive | 22.14% | inactive | Activity [7]: Active |
| [2H]C([2H])(OP(=O)(O)O)[C@@]12C[C@@H]1[C@@H](n1cnc3c(N)nc(Cl)nc31)[C@H](O)[C@@H]2O | – | – | 23.06% | – | – |
| CCOP(=O)(C[C@@]12C[C@@H]1[C@@H](n1cnc3c(N)nc(Cl)nc31)[C@H](O)[C@@H]2O)OCC | 5946 mmHg/s | inactive | – | inactive | solubility [8]: 60 mM (≈ 25.9 mg/mL) |
| CCOP(=O)(OCC)SC[C@@]12C[C@@H]1[C@@H](n1cnc3c(N)nc(Cl)nc31)[C@H](O)[C@@H]2O | – | – | 24.31% | inactive | – |
| CC(C)OP(=O)(CC[C@@]12C[C@@H]1[C@@H](n1cnc3c(N)nc(Cl)nc31)[C@H](O)[C@@H]2O)OC(C)C | – | – | – | – | Activity [9]: Active; Activity [10]: Active; Stability [11]: Stable; solubility [8]: 7.25 mM (≈ 3.44 mg/mL); Stability [12]: Stable; Stability [13]: Stable; Stability [14]: Stable; Activity [15]: Active; Stability [16]: Stable |
| CC(C)(C)OP(=O)(OC[C@@]12C[C@@H]1[C@@H](n1cnc3c(N)nc(Cl)nc31)[C@H](O)[C@@H]2O)OC(C)(C)C | 6681 mmHg/s | inactive | 24.07% | inactive | – |
| Nc1nc(I)nc2c1ncn2[C@H]1[C@H](O)[C@H](O)[C@]2(CP(=O)(O)O)C[C@H]12 | 6581 mmHg/s | inactive | – | inactive | Activity [17]: inactive; Activity [18]: inactive |
| [2H]C([2H])(OP(=O)(OCC)OCC)[C@@]12C[C@@H]1[C@@H](n1cnc3c(N)nc(Cl)nc31)[C@H](O)[C@@H]2O | – | – | 21.48% | – | – |
| CCOP(=S)(OCC)SC[C@@]12C[C@@H]1[C@@H](n1cnc3c(N)nc(Cl)nc31)[C@H](O)[C@@H]2O | – | – | 24.76% | inactive | – |
| CCOP(=O)(C[C@@]12C[C@@H]1[C@@H](n1cnc3c(N)nc(I)nc31)[C@H](O)[C@@H]2O)OCC | – | – | 23.05% | inactive | – |
| Nc1nc(Cl)nc2c1ncn2[C@H]1[C@H](O)[C@H](O)[C@]2(CCP(=O)(O)O)C[C@H]12 | – | – | – | – | Activity [7]: Active; Activity [17]: Active; Activity [19]: Active |
| CC(C)OP(=O)(OC[C@@]12C[C@@H]1[C@@H](n1cnc3c(N)nc(Cl)nc31)[C@H](O)[C@@H]2O)OC(C)C | – | – | 25.77% | inactive | – |
| Nc1nc(Cl)nc2c1ncn2[C@H]1[C@H](O)[C@H](O)[C@]2(COP(=O)(O)O)C[C@H]12 | – | – | – | – | Activity ([4]; tested as the 2H-labelled form): inactive |

— ChEMBL document CHEMBL2311265, “5'-Phosphate and 5'-phosphonate ester derivatives of (N)-methanocarba adenosine with in vivo cardioprotective activity” (J Med Chem, 2013)
